ChEMBL document CHEMBL4425103, “Diving into the Water: Inducible Binding Conformations for BRD4, TAF1(2), BRD9, and CECR2 Bromodomains” (J Med Chem, 2016)

How the values were obtained:
[1] = tested on: T1, Chromatin remodeling regulator CECR2 (Homo sapiens), Q9BXF3 [Y520I]; test: Binding affinity to CECR2 Y520I mutant (unknown origin) assessed as change in melting temperature at 10 uM by SYPRO red dye based differential scanning fluorimetry
T1 sequence (whole entry): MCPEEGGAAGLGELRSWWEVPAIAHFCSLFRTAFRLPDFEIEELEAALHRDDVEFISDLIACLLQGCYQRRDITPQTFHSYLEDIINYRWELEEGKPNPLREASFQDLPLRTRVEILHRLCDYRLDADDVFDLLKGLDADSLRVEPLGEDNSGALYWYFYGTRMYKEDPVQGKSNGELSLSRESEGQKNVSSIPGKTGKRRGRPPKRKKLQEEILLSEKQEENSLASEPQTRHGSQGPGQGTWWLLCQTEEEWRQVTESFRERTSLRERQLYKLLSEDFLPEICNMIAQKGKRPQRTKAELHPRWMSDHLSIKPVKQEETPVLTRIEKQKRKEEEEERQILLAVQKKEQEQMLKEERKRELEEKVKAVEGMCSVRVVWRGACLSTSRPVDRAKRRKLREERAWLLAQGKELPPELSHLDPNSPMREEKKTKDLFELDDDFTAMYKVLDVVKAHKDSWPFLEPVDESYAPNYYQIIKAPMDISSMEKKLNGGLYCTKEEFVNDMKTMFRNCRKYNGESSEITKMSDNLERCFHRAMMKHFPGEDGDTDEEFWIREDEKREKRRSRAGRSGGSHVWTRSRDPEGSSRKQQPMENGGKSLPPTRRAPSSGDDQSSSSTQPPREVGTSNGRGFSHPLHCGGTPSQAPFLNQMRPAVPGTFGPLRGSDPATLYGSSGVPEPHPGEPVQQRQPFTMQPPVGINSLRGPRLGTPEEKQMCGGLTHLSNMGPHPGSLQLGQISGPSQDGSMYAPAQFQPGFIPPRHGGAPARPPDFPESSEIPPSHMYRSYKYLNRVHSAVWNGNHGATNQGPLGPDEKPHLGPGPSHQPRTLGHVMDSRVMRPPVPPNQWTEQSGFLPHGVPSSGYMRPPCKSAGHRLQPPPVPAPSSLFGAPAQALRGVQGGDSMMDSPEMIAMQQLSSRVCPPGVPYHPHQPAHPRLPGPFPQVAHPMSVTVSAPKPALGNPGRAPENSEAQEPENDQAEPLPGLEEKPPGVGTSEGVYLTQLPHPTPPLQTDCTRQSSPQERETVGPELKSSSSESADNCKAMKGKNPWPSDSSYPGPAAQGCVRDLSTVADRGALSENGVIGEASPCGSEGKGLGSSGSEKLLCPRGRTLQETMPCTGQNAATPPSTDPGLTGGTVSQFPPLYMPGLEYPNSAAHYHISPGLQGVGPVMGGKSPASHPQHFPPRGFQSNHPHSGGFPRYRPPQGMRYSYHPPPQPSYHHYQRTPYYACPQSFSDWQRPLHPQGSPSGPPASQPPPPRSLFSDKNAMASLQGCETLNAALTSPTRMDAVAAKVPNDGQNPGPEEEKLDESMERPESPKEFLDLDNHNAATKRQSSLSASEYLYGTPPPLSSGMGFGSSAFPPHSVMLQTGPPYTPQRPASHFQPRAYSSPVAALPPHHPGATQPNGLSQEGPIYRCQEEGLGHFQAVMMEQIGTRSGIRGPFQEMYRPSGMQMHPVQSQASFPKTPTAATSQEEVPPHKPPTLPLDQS
How it was run: (§1)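 Differential scanning fluorimetry: aggregate removed by centrifugation, then bromodomain at 4 µM final with 10X SYPRO Red, 10 µM compound and 0.2% DMSO in 20 mM HEPES pH 7.7, 100 mM NaCl. Heated 25 to 95 °C, fluorescence read at 1 °C steps. Apparent Tm taken from melt curves; mean of at least five wells for CECR2.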

Peregrin = biological target: T2, Peregrin (Homo sapiens, UniProt P55201); test: Displacement of biotinylated JQ1 analog from recombinant His-tagged BRPF1 (unknown origin) incubated for 10 mins by TR-FRET assay
T2 sequence (P55201 whole entry): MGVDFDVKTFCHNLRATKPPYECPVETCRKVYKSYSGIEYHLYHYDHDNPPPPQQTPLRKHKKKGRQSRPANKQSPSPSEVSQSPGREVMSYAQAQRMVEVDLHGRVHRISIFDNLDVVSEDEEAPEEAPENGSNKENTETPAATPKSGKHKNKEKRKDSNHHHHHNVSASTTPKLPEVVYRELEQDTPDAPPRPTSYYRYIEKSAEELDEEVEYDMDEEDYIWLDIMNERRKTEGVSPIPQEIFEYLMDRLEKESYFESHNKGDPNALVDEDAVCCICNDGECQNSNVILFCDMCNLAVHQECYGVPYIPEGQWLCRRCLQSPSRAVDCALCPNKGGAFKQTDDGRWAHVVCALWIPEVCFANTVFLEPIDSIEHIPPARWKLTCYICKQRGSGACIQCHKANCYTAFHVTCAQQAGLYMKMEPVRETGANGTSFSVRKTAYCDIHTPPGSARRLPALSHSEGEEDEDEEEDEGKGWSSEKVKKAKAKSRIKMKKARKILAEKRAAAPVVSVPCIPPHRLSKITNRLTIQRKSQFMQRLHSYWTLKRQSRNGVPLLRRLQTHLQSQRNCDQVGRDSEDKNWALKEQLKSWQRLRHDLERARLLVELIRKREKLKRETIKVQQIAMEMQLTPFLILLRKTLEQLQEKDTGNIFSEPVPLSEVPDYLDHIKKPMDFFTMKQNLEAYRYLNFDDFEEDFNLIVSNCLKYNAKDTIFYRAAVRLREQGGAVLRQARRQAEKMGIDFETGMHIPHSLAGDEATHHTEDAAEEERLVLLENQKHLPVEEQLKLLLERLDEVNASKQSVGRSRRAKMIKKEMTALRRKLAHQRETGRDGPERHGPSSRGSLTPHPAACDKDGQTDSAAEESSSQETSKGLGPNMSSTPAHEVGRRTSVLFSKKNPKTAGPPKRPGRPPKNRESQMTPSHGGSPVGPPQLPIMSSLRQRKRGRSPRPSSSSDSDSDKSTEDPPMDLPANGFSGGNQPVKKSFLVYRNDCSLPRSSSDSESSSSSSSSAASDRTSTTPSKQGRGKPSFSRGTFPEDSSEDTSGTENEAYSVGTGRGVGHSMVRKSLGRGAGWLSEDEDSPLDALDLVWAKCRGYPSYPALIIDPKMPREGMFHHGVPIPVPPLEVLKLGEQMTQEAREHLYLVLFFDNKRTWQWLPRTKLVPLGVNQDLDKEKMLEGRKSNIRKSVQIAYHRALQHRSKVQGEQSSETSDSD
How it was run: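 Bromodomain, then biotinylated ligand, each added with 10 min incubation. Anti-His europium (0.2 nM) plus streptavidin-APC followed for 40 min. 10-point titrations in duplicate, at least 2 independent runs.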

[2] = biological target: Chromatin remodeling regulator CECR2 (Homo sapiens, UniProt Q9BXF3); test: Binding affinity to wild type CECR2 (unknown origin) assessed as change in melting temperature at 10 uM by SYPRO red dye based differential scanning fluorimetry; how it was run: as §1
Sequence of Chromatin remodeling regulator CECR2 (Q9BXF3 whole entry, looked up): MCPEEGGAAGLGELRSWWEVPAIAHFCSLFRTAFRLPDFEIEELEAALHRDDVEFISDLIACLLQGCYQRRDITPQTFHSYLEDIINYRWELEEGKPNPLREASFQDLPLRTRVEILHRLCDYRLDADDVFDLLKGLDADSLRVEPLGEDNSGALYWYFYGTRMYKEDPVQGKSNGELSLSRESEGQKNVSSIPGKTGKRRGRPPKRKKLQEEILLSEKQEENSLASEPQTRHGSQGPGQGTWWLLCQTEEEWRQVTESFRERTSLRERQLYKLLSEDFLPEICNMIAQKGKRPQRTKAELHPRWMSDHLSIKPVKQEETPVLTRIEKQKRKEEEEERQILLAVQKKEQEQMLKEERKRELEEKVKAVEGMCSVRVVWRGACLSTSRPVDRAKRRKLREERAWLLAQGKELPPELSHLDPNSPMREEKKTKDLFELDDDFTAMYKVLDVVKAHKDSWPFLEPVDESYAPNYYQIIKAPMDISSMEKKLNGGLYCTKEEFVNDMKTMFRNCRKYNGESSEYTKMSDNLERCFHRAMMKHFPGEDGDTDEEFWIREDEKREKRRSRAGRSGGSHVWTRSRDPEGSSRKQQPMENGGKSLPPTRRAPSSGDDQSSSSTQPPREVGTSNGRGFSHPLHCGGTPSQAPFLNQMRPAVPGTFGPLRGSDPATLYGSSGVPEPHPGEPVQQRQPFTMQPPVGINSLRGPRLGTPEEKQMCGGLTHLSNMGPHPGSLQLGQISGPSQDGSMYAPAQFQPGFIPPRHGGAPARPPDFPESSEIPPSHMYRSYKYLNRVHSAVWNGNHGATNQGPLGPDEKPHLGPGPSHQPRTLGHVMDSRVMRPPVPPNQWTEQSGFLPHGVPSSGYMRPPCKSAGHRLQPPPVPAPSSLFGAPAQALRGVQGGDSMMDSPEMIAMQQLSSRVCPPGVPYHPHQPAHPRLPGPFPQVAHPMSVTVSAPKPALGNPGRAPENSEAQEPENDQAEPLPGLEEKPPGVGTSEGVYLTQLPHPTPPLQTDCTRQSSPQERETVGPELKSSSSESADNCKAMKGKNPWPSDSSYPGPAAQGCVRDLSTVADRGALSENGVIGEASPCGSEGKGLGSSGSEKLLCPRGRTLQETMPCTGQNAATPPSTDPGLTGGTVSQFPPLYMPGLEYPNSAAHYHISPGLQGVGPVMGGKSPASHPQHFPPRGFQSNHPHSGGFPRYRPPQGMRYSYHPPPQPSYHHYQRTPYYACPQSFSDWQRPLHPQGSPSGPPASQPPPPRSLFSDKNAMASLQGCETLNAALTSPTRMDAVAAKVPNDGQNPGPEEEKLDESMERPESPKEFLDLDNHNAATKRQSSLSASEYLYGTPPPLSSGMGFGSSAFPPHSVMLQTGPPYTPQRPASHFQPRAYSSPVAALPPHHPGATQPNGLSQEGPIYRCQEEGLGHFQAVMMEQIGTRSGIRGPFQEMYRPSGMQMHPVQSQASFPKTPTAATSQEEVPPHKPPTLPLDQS

SMILES | ΔTm [1] [°C] | IC50 (Peregrin) [µM] | ΔTm [2] [°C]
CN(C)C(=O)c1cccc(-c2cn(C)c(=O)c3[nH]ccc23)c1 | 3 | 1.5 | 6
C=CCn1cc(-c2cccc(C(=O)N(C)C)c2)c2cc[nH]c2c1=O | -1 | > 20 | 6
